697 NFkB inh: lowers PMA/ionomycin-induced NF-kB signal in 697 B cells; actives 0.33% (n = 330,000); 697 B-cell NF-kB luciferase reporter, 16 h; AID 435022; inhibition, % at 4 µM; in the data active means inhibition above about 35%
UPR CHOP act: activators of apoptotic arm of unfolded protein response (CHOP). CHO-CHOP luciferase reporter, UPR activation, luminescence; percent of tunicamycin response over DMSO baseline. activation, % at 10 µM. actives 0.34% (n = 330,000);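 active means at 10 µM dose, activation of 40% or more, normalized to positive control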;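 further: 100% = tunicamycin at 10 µg/mL and 0% = DMSO alone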
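Assay system: CHO cells with stable CHOP pathway luciferase reporter; Buffer or medium: F12 plus 10% serum; Times: 16-18 h cell attachment, then 6 h compound exposure, 37 °C; Signal: luciferase luminescence; Read-out basis: percent activation relative to tunicamycin control; Control set: tunicamycin high control, DMSO low control.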
Jurkat NFkB inh: inhibitors of the PMA/ionomycin-induced NF-kB reporter in Jurkat cells | PMA/ionomycin-induced NF-kB luciferase reporter, luminescence | inhibition, % at 4 µM | actives 0.53% (n = 330,000); in the data active means inhibition above about 50%
CHOP inhibitor: inhibitors of CHOP induction in ER stress response | AID 2732 | inhibition, % at 10 µM | actives 3.8% (n = 220,000) | CHO-K1 CHOP-promoter luciferase, tunicamycin-induced, 15-18 h;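 active means compounds that reduced the stress-induced luciferase reporter signal by more than about 70% of percent inhibition, limit read from the data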;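 further: 0% = tunicamycin plus vehicle and 100% = wells without tunicamycin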
XBP1 UPR activ: adaptive UPR (XBP1) activation | CHO-XBP1 luciferase reporter, IRE1-XBP1 UPR activation, luminescence; percent of tunicamycin response, DMSO as zero | activation, % at 20 µM | actives 0.33% (n = 330,000) | AID 463104;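 active means versus positive control, 20 µM dose yields 30% or more activation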;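 further: 100% = tunicamycin at 10 µg/mL and 0% = DMSO only wells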
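incubation = overnight seeding at 37 °C, 6 h compound treatment at 37 °C | assay system = CHO-XBP1 cells stably carrying IRE1-XBP1-driven luciferase reporter | input = 1000 cells per well | detection = luciferase luminescence | dosing = single point, 20 µM final compound, 1% DMSO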
Jurkat NFkB conf: inhibitors of the PMA/ionomycin-induced NF-kB reporter in Jurkat cells, retest; shares compounds with Jurkat NFkB inh; Jurkat NF-kB luciferase, 16 h; inhibition, % at 4 µM; actives 27% (n = 2,700); AID 435020;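 active means inhibition reaching about 45% at 4 µM in either replicate, limit read from the data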;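 further: plate controls were PMA/ionomycin stimulated DMSO wells for no effect and unstimulated DMSO wells for full effect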
* = called active by the depositor; nt = no result given. The full list was thinned out, with hits kept by preference.

SMILES	697 NFkB inh	UPR CHOP act	Jurkat NFkB inh	CHOP inhibitor	XBP1 UPR activ	Jurkat NFkB conf
CCC(C)c1ccc(OCC(=O)Nc2ccc(CN3CCOCC3)cc2)cc1 (centres undefined)	8.2	0.7	14.4	nt	-3.3	nt
COc1cccc(C2=NOC(C(=O)NC3CCCCC3)C2)c1 (centres undefined)	16.6	0.5	-3.3	-14.9	0.8	nt
CCOC(=O)c1cc(CC)sc1NC(=O)c1cc([N+](=O)[O-])ccc1N1CCOCC1	17.9	2.2	59.5*	-96.9	14.4	37.9
Cc1cc(-c2csc(NCc3ccccc3)n2)c(C)n1C	nt	nt	nt	20.1	nt	nt
CCOc1ccc(C(=O)CCC(=O)Nc2cccc(S(=O)(=O)N3CCCCC3)c2)cc1	16.8	0.5	-12.3	nt	0.2	nt
Cc1ccc(S(=O)(=O)n2c(N)nc3ccccc32)cc1	0.0	3.8	-2.0	nt	-4.7	nt
COc1cc(NS(=O)(=O)c2ccc(C)cc2)c2ncccc2c1	-5.5	111.5*	99.8*	nt	-3.9	61.5*
O=C(Nc1ccccc1)c1ccc(-c2ccccc2)s1	9.1	4.0	-193.8	-14.7	3.0	-65.8
NC(=O)CC(NC(=O)c1ccc(Br)cc1)c1ccc(NCCc2ccc(F)cc2)c([N+](=O)[O-])c1 (centres undefined)	-9.3	-2.1	3.5	22.5	1.9	nt
N#C/C(=C\c1cn(Cc2cccc(F)c2)c2ccccc12)C(=O)NCc1ccco1	11.4	3.9	4.2	12.7	-1.4	nt
CCOc1ccccc1CN1CCN(Cc2cc(=O)c3ccccc3[nH]2)CC1CCO (centres undefined)	-12.7	-0.5	50.9*	nt	-0.9	17.3
C=CC[n+]1c(/C=C2\C=Cc3cc(C)ccc3N2CC)ccc2ccccc21	32.0	21.3	78.2*	71.5*	6.0	27.9
O=C1c2ccccc2C(=O)N1c1cccc(-c2nc3ccccc3o2)c1	10.9	-0.2	7.3	59.6	-4.3	nt
CC(=O)NC(c1ccc(C(C)C)cc1)c1ccc2cccnc2c1O (centres undefined)	-32.4	1.3	51.4*	nt	1.7	73.5*
Cc1cnc(C(=O)Nc2ccc(F)cc2)cn1	-48.5	0.4	-42.8	-12.6	3.3	nt
COc1ccccc1-c1cc(C(F)(F)F)nc(S(=O)(=O)CCCC(=O)O)n1	-9.7	-1.6	-6.0	-33.5	-3.7	nt
C/C(=C\C(=O)c1ccc(C)cc1)Nc1cccc(O)c1	-188.1	0.9	-186.3	93.7*	0.5	-7.1
O=C(Nc1ccc(-n2ccc(C(F)(F)F)n2)cc1)Nc1cccc(Cl)c1	-39.0	15.6	-31.8	59.0	9.3	nt
COc1ccc(NS(=O)(=O)c2cc([N+](=O)[O-])ccc2N/N=C\c2c(C)[nH]c3ccccc23)cc1	-25.4	20.5	2.7	0.1	23.1	nt
O=C(c1ccccc1Cl)N1CCSCC1	18.9	0.3	14.7	-8.8	-2.5	nt
CSCC[C@H](NC(=O)C(C)Oc1ccc(Cl)cc1)c1nc2ccccc2[nH]1 (some centres undefined)	-5.9	-2.2	5.9	33.0	-3.2	nt
O=C(Nc1cccc(-c2nc3ncccc3o2)c1)c1sc2cc(Cl)ccc2c1Cl	-12.0	2.9	-2.7	3.9	-0.9	nt
COc1ccc(C)cc1NC(=O)CSc1ccc(-c2sc(C)nc2C)nn1	-33.1	-0.8	51.2*	nt	-3.3	9.5
COc1ccc(-c2n[nH]c(C)c2-c2cscn2)c(O)c1	12.7	-0.5	4.2	4.2	-2.3	nt
COc1cccc(-c2cc(C(=O)Nc3cccc(O)c3)no2)c1	1.5	-0.3	-162.1	nt	-2.3	-132.8
SMILES	697 NFkB inh	UPR CHOP act	Jurkat NFkB inh	CHOP inhibitor	XBP1 UPR activ	Jurkat NFkB conf
O=C(O)c1ccc(-c2ccc(-c3ccccc3)cc2)s1	-72.8	-8.8	61.3*	nt	-16.1	46.1
O=C(Cc1ccc(Cl)cc1)Nc1ccc(-c2cc3ccccc3oc2=O)c(Cl)c1	-41.1	-0.6	58.9*	30.3	-0.3	27.8
O=C(CSc1ncn[nH]1)N1CCOCC1	4.6	1.2	-0.6	24.2	-1.6	nt
COc1ccccc1CNC(=O)c1csc(Cc2ccc(Cl)cc2)n1	0.5	-1.9	71.0*	79.7*	-0.3	18.1
CC/C(=N\NC(=O)c1csc(C)c1C)c1cccs1	-156.8	4.8	-156.6	25.4	0.1	-29.4
O=c1[nH]c(NCCCO)nc2c1C1(CCCC1)Cc1ccccc1-2	11.9	-0.7	4.3	55.0	-0.5	nt
O=C(NCc1ccccc1)N1CCN(c2ccc(F)cc2)CC1	-11.3	-2.7	-0.8	-10.4	-1.2	nt
CCOC(=O)C1=C(C)OC(N)=C(C#N)C1c1cc2c(cc1[N+](=O)[O-])OCO2 (centres undefined)	1.4	0.9	-4.2	31.8	-3.3	nt
N=c1c(C(=O)NC2CCCCC2)cc2c(=O)n3ccccc3nc2n1CCc1ccccc1	4.4	6.7	58.2*	nt	10.1	-51.0
COc1ccc(NC(=O)CN(C)C(=O)c2ccc3[nH]c4c(c3c2)CC(C)CC4)cc1 (centres undefined)	5.6	0.2	20.7	nt	-2.9	nt
COc1ccc(COc2cc(-c3cccc(OC)c3)nc3ccc(N)cc23)cc1	-118.5	12.3	52.2*	-61.5	8.9	-2.2
Cc1cccc(CNC(=O)C2CCC(=O)N(C3CC3)C2)c1 (centres undefined)	2.9	-1.0	-18.3	nt	-2.2	nt
COc1ccc(C(=O)C(C)OC(=O)CNC(=O)c2ccco2)cc1 (centres undefined)	11.6	-1.8	-4.0	nt	-1.0	nt
CCN1C(=O)C(=Cc2cccc(OC)c2Oc2ccc([N+](=O)[O-])cc2[N+](=O)[O-])SC1=S	-152.1	2.2	68.5*	nt	1.3	5.0
C=CCN1C(=O)c2ccc(C(=O)N3CCN(S(=O)(=O)c4ccccc4Br)CC3)cc2C1=O	21.8	2.9	9.1	nt	-0.4	nt
Cc1ccc(NC(=O)c2ccc3c(c2)OCCO3)cc1S(=O)(=O)Nc1cccc(Cl)c1	-58.9	7.4	-25.6	37.6	2.5	nt
O=[N+]([O-])c1cccc(/C=C/C=N/Nc2nc(N3CCCCC3)nc(N3CCCCC3)n2)c1	-0.1	1.0	-3.1	20.6	1.0	nt
O=c1c2ccccc2nc2n1CCc1c-2[nH]c2ccccc12	-175.6	5.8	-193.5	-12.9	1.8	-85.1
CC(C)CCNC(=O)c1sc2ccc(S(=O)(=O)N3CCCCC3)cc2c1N	7.6	-0.1	-1.3	19.0	4.2	nt
CC(=O)c1cccc(NC(=O)CCC(=O)c2ccc(F)cc2)c1	-2.6	-0.5	-16.5	nt	-0.9	nt
COc1cc(/C=C(/C#N)C(=O)Nc2ccc(C)cc2)ccc1Oc1nc(Cl)ncc1F	-53.2	13.0	22.6	-11.8	-1.3	nt
O=C(Nc1ccc2oc(-c3cccc4ccccc34)nc2c1)c1ncn[nH]1	-120.4	9.7	-34.9	-76.1	1.7	nt
COc1ccc(-n2c(C)cc(C(=O)COC(=O)Cc3n[nH]c(=O)c4ccccc34)c2C)cc1	-19.6	2.0	-4.3	31.6	-0.1	nt
CCOC(=O)/C(O)=C(\C#N)c1nc2ccccc2[nH]1	4.3	0.8	1.9	13.2	-1.4	nt
COc1ccc(NS(=O)(=O)c2ccc(-c3cnc(C4CC4)o3)cc2)cc1OC	17.4	5.3	57.0*	nt	-4.5	67.9*
OCc1ccccc1N=c1ssnc1Cl	-20.3	2.8	-6.9	41.5	-0.9	nt
